Source: ChEMBL document CHEMBL1926548, “Synthesis and study of new paramagnetic resveratrol analogues” (Bioorg Med Chem, 2011)
Calls of active or inactive are those of the source. No cut-off for these calls is given here.

What was measured:
[1] = Antioxidant activity in ethyl alcohol assessed as trolox equivalents of ABTS radical scavenging activity after 6 mins by TEAC assay; type: functional
Method in brief: (§1)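 ABTS (7 mM in water) reacted with 2.45 mM persulfate (final) for 12–16 h in the dark at room temperature. Diluted in ethanol or 0.05 M PBS pH 7.4 to A734 0.70 ± 0.02. Compound added at 2.5–12.5 µM, read at 734 nm after 6 min at 25 °C. TEAC = slope of % inhibition vs concentration divided by Trolox slope. Three independent experiments.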

RAW264.7 [2] = test: Antiinflammatory activity in mouse RAW264.7 cells assessed as inhibition of LPS-induced nitrite production after 24 hrs by Griess method; type: functional, cell-based
Method in brief: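 Seeding, medium, overnight culture and treatment as for ROS: LPS 100 ng/mL plus compound at 12.5–100 µM for 24 h. Culture medium mixed with an equal volume of Griess reagent (1% sulphanilamide, 0.1% naphthylethylenediamide, 5% phosphoric acid). Absorbance read at 550 nm and expressed as % of LPS-only mean. n = 6, three repeats.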

RAW264.7 [3] = test: Antiinflammatory activity in mouse RAW264.7 cells assessed as inhibition of LPS-induced ROS production after 24 hrs using DCFH-DA by fluorescent microplate reader; type: functional, cell-based
Method in brief: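 Cells seeded 5*10^4/well and kept overnight at 37 °C, 5% CO2 in DMEM with 10% heat-inactivated FCS and L-glutamine. Fresh medium, then LPS (E. coli 0127:B8, 100 ng/mL) with or without compound (12.5–100 µM) for 24 h. C400 (2 µg/mL) added for a further 2 h. Fluorescence read at ex 485/em 555 nm. Reported as % of LPS-only mean. n = 6, three repeats.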

RAW264.7 [4] = test: Antiinflammatory activity in mouse RAW264.7 cells assessed as inhibition of LPS-induced TNF-alpha production at 50 uM after 1.5 hrs by ELISA; type: functional, cell-based
Method in brief: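 Cells seeded 2*10^5/well and cultured overnight as above. Fresh medium, then LPS (100 ng/mL) alone or with compound for 1.5 h. TNFα in medium measured with a mouse TNFα ELISA kit, read at 450 nm. Reported as % of LPS-only mean. n = 3, three repeats. Groups compared at p<0.05.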

[5] = Antioxidant activity in 0.05 M phosphate buffered saline assessed as trolox equivalents of ABTS radical scavenging activity after 6 mins by TEAC assay; type: functional; method in brief: as §1

Structure (SMILES)	Ratio [1]	inhibition (RAW264.7 [2])	inhibition (RAW264.7 [3])	inhibition (RAW264.7 [4])	Ratio [5]
CC1(C)C=C(/C=C/C2=CC(C)(C)N([O])C(C)(C)C2)CC(C)(C)N1[O]	0.22	Dose-dependent effect	Dose-dependent effect	Active	–
COc1ccc(/C=C/c2cc(OC)cc(OC)c2)cc1	0.04	–	–	–	–
COc1cc(/C=C/C2=CC(C)(C)NC(C)(C)C2)cc(OC)c1	0.32	Dose-dependent effect	Dose-dependent effect	Active	0.02
Oc1ccc(/C=C/c2cc(O)cc(O)c2)cc1	1	Dose-dependent effect	Dose-dependent effect	Active	1.3
CC1(C)c2ccc(/C=C/c3cc(O)cc(O)c3)cc2C(C)(C)N1[O]	0.98	Dose-dependent effect	Dose-dependent effect	Active	–
COc1cc(OC)cc(C2=C(c3cc(OC)cc(OC)c3)C(C)(C)NC2(C)C)c1	–	Dose-dependent effect	Dose-dependent effect	Active	–
CC1(C)C=C(/C=C/C2=CC(C)(C)N(O)C(C)(C)C2)CC(C)(C)N1O	–	–	–	–	0.37
CC1(C)C=C(/C=C/c2cc(O)cc(O)c2)CC(C)(C)N1O	–	–	–	–	0.62
COc1cc(/C=C/C2=CC(C)(C)N(O)C(C)(C)C2)cc(OC)c1	–	–	–	–	0.28
CC1(C)C(c2ccc(O)cc2)=C(c2cc(O)cc(O)c2)C(C)(C)N1[O]	1.02	Dose-dependent effect	Dose-dependent effect	inactive	–
CC1(C)C=C(/C=C/c2cc(O)cc(O)c2)CC(C)(C)N1[O]	0.92	Dose-dependent effect	Dose-dependent effect	Active	–
COc1cc(/C=C/C2=CC(C)(C)N([O])C(C)(C)C2)cc(OC)c1	0.2	Dose-dependent effect	Dose-dependent effect	–	–
CC1(C)c2ccc(/C=C/c3cc(O)cc(O)c3)cc2C(C)(C)N1O	–	–	–	–	0.67
